Source: publication PMC7043261 (Pharmacology Research & Perspectives, 2020)

How the values were obtained:
[1] = test system: formalin‐induced pain responses in rats; settings: ref 34 (Maione et al (2007)); cited from earlier work
[2] = test system: motor coordination; settings: ref 17 (Watabiki et al (2017)); cited from earlier work
[3] = test system: CFA‐induced mechanical allodynia in rats; assay: CFA‐induced inflammatory pain; type: in vivo; settings: rat, 1 and 4 hours after administration
Outline: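 Male Sprague‐Dawley rats received 50% CFA intraplantar (0.1 mL, right hind paw). PWT was measured 5 days later by von Frey up‐down method. The test compound (0.5% HPMC suspension) was dosed orally 1 h before PWT. Naproxen (0.5% methylcellulose) was dosed orally 4 h before PWT. Dosing volume 10 mL/kg. n=9, mean ± SEM; Steel's or Wilcoxon test.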

[4] = test system: CFA‐induced mechanical allodynia in rats; settings: cited from earlier work; for mechanical allodynia on CFA‐induced inflammatory pain: rats
[5] = test system: catalepsy; settings: ref 13 (Ahn et al (2011)); cited from earlier work
[6] = Pharmacokinetic study in rats; type: in vivo; settings: male, Sprague-Dawley, rat, plasma
Outline: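 Male Sprague‐Dawley rats. IV dose: 1 mg/kg in 40% dimethylacetamide/40% PEG400/20% water (1 mL/kg). Oral doses: 0.3, 1, 3 mg/kg as 0.5% HPMC suspension. Serial plasma was obtained by centrifugation (2,150g, 15 min, 4°C), extracted with ethyl acetate by supported‐liquid extraction, and reconstituted in 45% acetonitrile/55% 10 mmol/L ammonium acetate. Analysis by LC‐MS/MS; noncompartmental parameters.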

[7] = target: T1, rat FAAH (Rattus norvegicus, UniProt P97612); assay: FAAH inhibition, rat brain microsomes, AAMCA fluorescence, IC50; type: biochemical
T1 sequence (P97612 1-579): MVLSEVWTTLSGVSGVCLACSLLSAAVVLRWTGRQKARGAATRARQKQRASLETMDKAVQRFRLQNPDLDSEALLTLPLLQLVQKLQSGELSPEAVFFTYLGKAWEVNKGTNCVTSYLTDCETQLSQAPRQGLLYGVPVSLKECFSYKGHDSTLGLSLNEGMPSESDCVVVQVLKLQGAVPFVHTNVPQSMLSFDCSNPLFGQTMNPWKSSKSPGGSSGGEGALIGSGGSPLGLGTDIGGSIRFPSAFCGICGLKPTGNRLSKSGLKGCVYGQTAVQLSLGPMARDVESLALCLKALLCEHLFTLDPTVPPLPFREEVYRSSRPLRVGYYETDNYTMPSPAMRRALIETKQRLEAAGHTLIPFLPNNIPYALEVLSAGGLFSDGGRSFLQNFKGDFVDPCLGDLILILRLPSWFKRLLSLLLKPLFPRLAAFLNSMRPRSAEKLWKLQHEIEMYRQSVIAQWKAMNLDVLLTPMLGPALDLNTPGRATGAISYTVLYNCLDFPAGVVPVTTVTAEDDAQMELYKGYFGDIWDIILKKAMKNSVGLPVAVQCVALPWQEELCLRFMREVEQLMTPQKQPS

[8] = target: T2, human FAAH (Homo sapiens, UniProt O00519); assay: FAAH inhibition, human microsomes; type: biochemical
T2 sequence (O00519 1-579): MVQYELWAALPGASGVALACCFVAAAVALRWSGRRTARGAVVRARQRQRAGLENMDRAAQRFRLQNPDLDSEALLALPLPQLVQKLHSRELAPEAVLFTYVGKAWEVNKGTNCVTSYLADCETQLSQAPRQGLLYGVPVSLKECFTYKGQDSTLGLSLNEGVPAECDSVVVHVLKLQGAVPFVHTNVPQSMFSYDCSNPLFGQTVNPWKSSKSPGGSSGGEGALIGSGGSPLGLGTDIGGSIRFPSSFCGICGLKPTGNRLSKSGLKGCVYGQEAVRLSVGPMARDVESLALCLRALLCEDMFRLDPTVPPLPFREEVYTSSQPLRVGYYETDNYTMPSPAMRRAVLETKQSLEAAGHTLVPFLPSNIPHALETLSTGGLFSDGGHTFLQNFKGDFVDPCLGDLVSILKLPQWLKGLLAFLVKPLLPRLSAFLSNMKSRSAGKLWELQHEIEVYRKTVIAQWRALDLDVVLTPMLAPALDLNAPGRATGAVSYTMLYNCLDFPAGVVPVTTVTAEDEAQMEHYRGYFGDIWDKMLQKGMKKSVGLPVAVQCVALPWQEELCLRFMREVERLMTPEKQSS

[9] = test system: catalepsy in rats; assay: Catalepsy; type: in vivo; settings: rat, cut‐off 90 s
[10] = target: T3, human monoacylglycerol lipase (MAGL) (Homo sapiens, UniProt Q99685); assay: MAGL inhibitor screening assay kit; type: biochemical; settings: 30 μmol/L
T3 sequence (Q99685 1-303): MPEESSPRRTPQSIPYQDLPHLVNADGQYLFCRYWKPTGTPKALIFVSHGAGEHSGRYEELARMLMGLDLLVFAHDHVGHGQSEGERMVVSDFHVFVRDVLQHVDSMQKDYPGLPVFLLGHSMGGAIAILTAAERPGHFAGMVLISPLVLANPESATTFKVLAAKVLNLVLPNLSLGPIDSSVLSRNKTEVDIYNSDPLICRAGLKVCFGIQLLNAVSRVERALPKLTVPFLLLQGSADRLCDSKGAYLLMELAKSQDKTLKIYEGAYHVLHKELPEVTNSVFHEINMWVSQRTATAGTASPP

[11] = test system: CCI‐induced mechanical allodynia in rats; assay: CCI‐induced neuropathic pain; type: in vivo; settings: rat, 4 hours
Outline: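 Male Sprague‐Dawley rats. Under anesthesia, the left sciatic nerve was loosely tied with four ligatures at 1 mm intervals; in shams the right nerve was exposed but not ligated. On day 14 after surgery, the test compound (0.5% HPMC suspension) or pregabalin (saline) was given orally at 10 mL/kg 4 h before PWT. PWT was measured by von Frey up‐down method. n=8, mean ± SEM; Steel's or Wilcoxon test.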

[12] = test system: motor coordination in rats; assay: Motor coordination; type: in vivo; settings: rat, p.o., cut‐off 200 s
Outline: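 Male Sprague‐Dawley rats were trained at 20 rpm on 2 consecutive days, up to five trials, until they walked ≥200 s. They were retrained in two sessions on test day; rats reaching the criterion once were used. Time on the rod (cut‐off 200 s) was recorded 1 h after the oral test compound or 2 h after pregabalin. n=10, mean ± SEM; Steel's test.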

[13] = test system: formalin‐induced pain responses in rats; assay: Formalin test; type: in vivo; settings: rat; for formalin‐induced pain responses, late phase: 10 to 45 minutes; for formalin‐induced pain responses, early phase: 0 to 10 minutes
Outline: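 Male Wistar rats received oral dosing 1 h before injection: test compound in 0.5% HPMC or pregabalin in saline, 10 mL/kg. Then 0.5% formalin (50 µL) was injected into the left hind‐paw plantar surface. Flinching, licking and biting time was scored manually over 45 min: early phase 0–10 min, late phase 10–45 min. n=6, mean ± SEM; Dunnett's or Student's t‐test.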

[14] = target: 5-HT2B (h) (Homo sapiens, UniProt P41595); assay: Cerep BioPrint profiling and follow-up IC50; type: binding
[15] = test system: AEA concentrations in rat brain; assay: AEA concentrations in rat brain; type: in vivo
[16] = target: PAF (h) (Homo sapiens, UniProt P25105); assay: Cerep BioPrint profiling and follow-up IC50; type: binding
[17] = test system: spinal nerve ligation‐induced mechanical allodynia; settings: rats; single systemic administration; cited from earlier work
[18] = test system: partial sciatic nerve ligation‐induced mechanical allodynia; settings: rats; cited from earlier work
[19] = 30 mg/kg p.o. 1 hour before formalin

PAF (h), sequence (P25105 whole entry): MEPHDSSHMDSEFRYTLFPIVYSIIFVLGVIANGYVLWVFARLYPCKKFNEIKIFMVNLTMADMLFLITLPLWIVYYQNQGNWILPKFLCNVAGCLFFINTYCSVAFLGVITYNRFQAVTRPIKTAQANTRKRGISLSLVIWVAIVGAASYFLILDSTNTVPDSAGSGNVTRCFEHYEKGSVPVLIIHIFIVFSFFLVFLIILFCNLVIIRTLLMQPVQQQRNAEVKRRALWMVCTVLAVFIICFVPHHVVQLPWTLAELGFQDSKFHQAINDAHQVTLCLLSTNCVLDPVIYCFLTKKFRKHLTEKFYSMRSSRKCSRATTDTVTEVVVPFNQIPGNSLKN
5-HT2B (h), sequence (P41595 whole entry): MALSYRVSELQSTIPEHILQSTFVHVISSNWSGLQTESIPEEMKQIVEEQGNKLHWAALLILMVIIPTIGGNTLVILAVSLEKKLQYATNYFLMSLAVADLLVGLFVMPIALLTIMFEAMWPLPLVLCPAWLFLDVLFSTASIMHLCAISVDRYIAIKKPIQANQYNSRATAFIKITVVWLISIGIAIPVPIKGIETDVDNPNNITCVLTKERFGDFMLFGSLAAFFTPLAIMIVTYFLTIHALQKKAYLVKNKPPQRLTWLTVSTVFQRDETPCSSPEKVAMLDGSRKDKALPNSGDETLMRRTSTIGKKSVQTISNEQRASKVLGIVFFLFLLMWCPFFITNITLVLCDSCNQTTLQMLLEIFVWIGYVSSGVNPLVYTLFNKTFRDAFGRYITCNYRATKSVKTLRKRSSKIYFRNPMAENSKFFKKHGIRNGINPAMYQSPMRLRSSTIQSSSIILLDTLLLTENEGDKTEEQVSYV

SMILES: CCCCC/C=C\C/C=C\C/C=C\C/C=C\CCCC(=O)NCCc1c[nH]c2ccc(O)cc12 [AA‐5‐HT, N‐arachidonoyl‐serotonin]
- formalin‐induced pain responses [1]: significantly decreased formalin‐induced pain responses only in the late phase

SMILES: O=C(Nc1ccccc1)C1CCN(C(=O)Oc2cccnc2)CC1 [ASP8477, 3‐pyridyl 4‐(phenylcarbamoyl)piperidine‐1‐carboxylate]
- effect on motor coordination [2]: did not affect motor coordination up to 30 mg/kg

SMILES: COc1ccc2cc([C@H](C)C(=O)O)ccc2c1 [Naproxen, (S)‐(+)‐6‐methoxy‐α‐methyl‐2‐naphthaleneacetic acid, reference compound]
- mechanical allodynia (PWT), CFA‐induced inflammatory pain ([3]; 15 mg/kg p.o.): significantly suppressed

SMILES: O=C(Nc1cccnc1)N1CCC(Cc2cccc(Oc3ccc(C(F)(F)F)cn3)c2)CC1 [PF‐3845, N‐3‐pyridinyl‐4‐[[3‐[[5‐(trifluoromethyl)‐2‐pyridinyl]oxy]phenyl]methyl]‐1‐piperidinecarboxamide]
- mechanical allodynia on CFA‐induced inflammatory pain [4]: improved mechanical allodynia

SMILES: O=C(Nc1cccnn1)N1CCC(=Cc2cccc(Oc3ccc(C(F)(F)F)cn3)c2)CC1 [PF‐04457845, N‐pyridazin‐3‐yl‐4‐(3‐{[5‐(trifluoromethyl)pyridin‐2‐yl]oxy}benzylidene)piperidine‐1‐carboxamide]
- effects on catalepsy [5]: no effects on catalepsy up to 100‐fold higher dose
- mechanical allodynia on CFA‐induced inflammatory pain [4]: improved mechanical allodynia
- minimum effective dose in CFA‐induced inflammatory pain ([4]; ref 13 (Ahn et al (2011))): 0.1 mg/kg

SMILES: O=C(Nc1cccnn1)N1CCN([C@@H]2CCOc3cc(C(F)(F)F)ccc32)CC1 [PKM‐833, (R)‐N‐(pyridazin‐3‐yl)‐4‐(7‐(trifluoromethyl)chroman‐4‐yl)piperazine‐1‐carboxamide]
- half-life ([6]; iv, 1 mg/kg): 5.8 h
- bioavailability ([6]; po): 41 to 91%
- IC50 [7]: 10 ± 3 nM
- mechanical allodynia (PWT), CFA‐induced inflammatory pain ([3]; 0.3 to 3 mg/kg p.o.): significantly suppressed
- IC50 [8]: 8.8 ± 3 nM
- selectivity against other molecular targets ([8]; FAAH versus 137 other molecular targets): more than 200 fold
- Duration (s), catalepsy ([9]; 10 mg/kg, p.o., 1 h): 0.5 ± 0.1 s
- Duration (s), catalepsy ([9]; 10 mg/kg, p.o., 4 h): 3.7 ± 1.9 s
- Duration (s), catalepsy ([9]; 30 mg/kg, p.o., 1 h): 0.8 ± 0.2 s
- Duration (s), catalepsy ([9]; 30 mg/kg, p.o., 4 h): 1.0 ± 0.3 s
- inhibition of human MAGL [10]: did not inhibit
- mechanical allodynia (PWT), CCI‐induced neuropathic pain ([11]; PKM‐833 30 mg/kg p.o. (3‐30 mg/kg tested)): did not attenuate
- Duration (s) on rotarod ([12]; 10 mg/kg, 1 h): 200 ± 0 s
- Duration (s) on rotarod ([12]; 30 mg/kg, 1 h): 195 ± 6 s
- formalin‐induced pain responses, late phase ([13]; 3 mg/kg p.o. 1 hour before formalin): significantly reduced
- formalin‐induced pain responses, early phase ([13]; 0.3‐3 mg/kg p.o. 1 hour before formalin): Neither PKM‐833 nor pregabalin changed
- IC50 [14]: 6400 nM
- AEA concentrations in rat brain, time course ([15]; 1 mg/kg p.o., 1 to 48 hours before decapitation): significantly elevated for 8 hours but not at 24 and 48 hours
- AEA concentrations in rat brain, dose dependence ([15]; 0.3‐3 mg/kg p.o., 1 hour before decapitation): significant effects at doses of 1 and 3 mg/kg
- IC50 [16]: 2300 nM

SMILES: CC(C)C[C@H](CN)CC(=O)O [Pregabalin, 3(S)‐(aminomethyl)‐5‐methylhexanoic acid, reference compound]
- mechanical allodynia (PWT), CCI‐induced neuropathic pain ([11]; pregabalin 30 mg/kg p.o.): significantly antagonized
- Duration (s) on rotarod ([12]; 10 mg/kg, 2 h): 199 ± 1 s
- Duration (s) on rotarod ([12]; 30 mg/kg, 2 h): 167 ± 14 s
- formalin‐induced pain responses, early phase [13, 19]: Neither PKM‐833 nor pregabalin changed
- formalin‐induced pain responses, late phase [13, 19]: significantly reduced

SMILES: NC(=O)c1cccc(-c2cccc(OC(=O)NC3CCCCC3)c2)c1 [URB597, (3'‐(aminocarbonyl)[1,1'‐biphenyl]‐3‐yl)‐cyclohexylcarbamate]
- spinal nerve ligation‐induced mechanical allodynia [17]: improved
- partial sciatic nerve ligation‐induced mechanical allodynia [18]: had no improvement

SMILES: CS(=O)(=O)O.Cc1c(C(=O)c2cccc3ccccc23)c2cccc3c2n1[C@H](CN1CCOCC1)CO3 [WIN 55,212‐2, (R)‐(+)‐(2,3; dihydro‐5‐methyl‐3‐(4‐morpholinylmethyl)pyrrolo[1.2.3‐de]‐1,4‐benzoxazin‐6‐yl)‐1‐naphthalenylmethanone mesylate, reference compound]
- Duration (s), catalepsy ([9]; 3 mg/kg, s.c., 1 h): 13 ± 2 s
- Duration (s), catalepsy ([9]; 3 mg/kg, s.c., 4 h): 77 ± 7 s
